One assay has as its target Protease (Human immunodeficiency virus 1, UniProt Q9YQ12). In words: Inhibition of HIV1 protease by HPLC method.
Assay [1] can be described thus: Inhibition of HCV protease by fluorometric method. Further details: species or system Hepacivirus hominis.
For the next assay, the target named is T1, Renin (Homo sapiens) (UniProt P00797).
T1 sequence (whole entry): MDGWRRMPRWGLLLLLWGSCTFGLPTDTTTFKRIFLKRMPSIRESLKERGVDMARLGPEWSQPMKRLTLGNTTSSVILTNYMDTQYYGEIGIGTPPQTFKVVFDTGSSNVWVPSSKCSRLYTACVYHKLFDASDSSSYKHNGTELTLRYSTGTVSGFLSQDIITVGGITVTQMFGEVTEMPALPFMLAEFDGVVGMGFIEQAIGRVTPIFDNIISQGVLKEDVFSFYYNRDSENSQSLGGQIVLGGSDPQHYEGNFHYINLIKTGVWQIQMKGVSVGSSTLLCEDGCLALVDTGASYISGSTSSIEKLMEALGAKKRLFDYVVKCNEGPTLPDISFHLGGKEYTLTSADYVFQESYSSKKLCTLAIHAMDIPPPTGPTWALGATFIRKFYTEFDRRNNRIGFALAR
Nature of the assay: Inhibition of renin up to 1 ug/mL. The note with it: in the assay text read “1 mg/mL” for “1 ug/mL”. An outline of the steps: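 Recombinant renin was mixed with the compound in DMSO in 384-well plates. Fresh FRET peptide substrate Arg-Glu(EDANS)-[…]Dabcyl)-Arg was added, then rotated 30 min at 37 °C. Read-out was fluorometric, with inhibition calculated as in the HCV protease assay. Ac-HPFV-(Sta)-LF-NH2 was the positive control.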

A short description of assay [2]: Inhibition of trypsin up to 1 ug/mL. The note with it: in the assay text read “1 mg/mL” for “1 ug/mL”. An outline of the steps:
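Trypsin was mixed with the compound in DMSO and assay buffer in 384-well plates. Fresh HiLyte Fluor 488-labeled casein substrate was added with rotary shaking, then incubated 30 min at 37 °C. Fluorescence was read and inhibition calculated as in the HCV protease assay. Soybean trypsin–chymotrypsin inhibitor was the positive control.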

Calls of active or inactive are those of the source. No cut-off for these calls is given here.

Sequence of Protease (Q9YQ12 whole entry): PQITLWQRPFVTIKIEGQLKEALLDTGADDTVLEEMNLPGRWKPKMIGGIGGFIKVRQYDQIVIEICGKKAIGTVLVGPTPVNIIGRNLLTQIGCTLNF

For the molecule `CC1(C)CCC[C@](C)([C@H]2CC[C@]3(C)[C@@H]2[C@H](O)C[C@@H]2[C@@]4(C)C=C(O)C(=O)C(C)(C)[C@@H]4CC[C@]23C)O1`, the figures for the IC50 (at Protease; in assay [1]) were 28.5 µM and greater than 212 µM, respectively.

For `CC1(C)CCC[C@](C)([C@H]2CC[C@]3(C)[C@@H]2[C@H](O)C[C@@H]2[C@@]4(C)CCC(=O)C(C)(C)[C@@H]4CC[C@]23C)O1`, the IC50 (as a rule, the concentration that gives 50% inhibition) on Protease was 39.4 µM; in assay [1], greater than 218 µM.

For the molecule `CC1(C)CCC[C@](C)([C@H]2CC[C@]3(C)[C@@H]2C(=O)C[C@@H]2[C@@]4(C)CC[C@H](OC(=O)CC(C)(C)C(=O)O)C(C)(C)[C@@H]4[C@@H](OC(=O)CC(C)(C)C(=O)O)C[C@]23C)O1`, the IC50 against Protease was found to be 10.9 µM; in assay [1], 18.9 µM. Besides, the result (on Renin (Homo sapiens); in assay [2]) was inactive.

Turning to `CC1(C)CCC[C@](C)([C@H]2CC[C@]3(C)[C@@H]2[C@H](O)C[C@@H]2[C@@]4(C)C[C@](O)(C(=O)O)C(C)(C)[C@@H]4CC[C@]23C)O1`, the IC50 is 10 µM against Protease and greater than 204 µM in assay [1].

Consider `COC(=O)[C@@]1(O)C[C@]2(C)[C@H]3C[C@@H](O)[C@@H]4[C@@H]([C@@]5(C)CCCC(C)(C)O5)CC[C@@]4(C)[C@]3(C)CC(=O)[C@H]2C1(C)C`, for which the IC50 (at Protease; in assay [1]) was greater than 193 µM throughout.

Turning to `CC1(C)CCC[C@](C)([C@H]2CC[C@]3(C)[C@@H]2[C@H](O)C[C@@H]2[C@@]4(C)CC[C@H](O)C(C)(C)[C@@H]4CC[C@]23C)O1` [PANAXADIOL], the IC50 (on Protease; in assay [1]) was greater than 217 µM throughout.

Take `CC1(C)CCC[C@](C)([C@H]2CC[C@]3(C)[C@@H]2[C@H](O)C[C@@H]2[C@@](C)(CC(=O)O)[C@H](C(C)(C)C(=O)O)CC[C@]23C)O1`: the results for the IC50 (on Protease; in assay [1]) were 11.9 µM and greater than 198 µM, respectively. Besides, the result (on Renin (Homo sapiens); in assay [2]) was inactive.

`COC(=O)[C@@]1(O)C[C@]2(C)[C@H]3C[C@@H](O)[C@@H]4[C@@H]([C@@]5(C)CCCC(C)(C)O5)CC[C@@]4(C)[C@]3(C)CC[C@H]2C1(C)C`: the IC50 (on Protease; in assay [1]) was greater than 198 µM in each case.

As to `CC1(C)CCC[C@](C)([C@H]2CC[C@]3(C)[C@@H]2[C@H](O)C[C@@H]2[C@@]4(C)CC[C@H](O)C(C)(C)[C@@H]4[C@@H](O)C[C@]23C)O1` [PANAXATRIOL], the IC50 (at Protease; in assay [1]) was greater than 210 µM in each case.

On to `CC1(C)CCC[C@](C)([C@H]2CC[C@]3(C)[C@@H]2C(=O)C[C@@H]2[C@@]4(C)CCC(=O)C(C)(C)[C@@H]4C(=O)C[C@]23C)O1`, for which the IC50 against Protease was 24.2 µM; in assay [1] it was greater than 213 µM.

With `CC1(C)CCC[C@](C)([C@H]2CC[C@]3(C)[C@@H]2[C@H](O)C[C@@H]2[C@@]4(C)C[C@](O)(C(=O)O)C(C)(C)[C@@H]4C(=O)C[C@]23C)O1`, the IC50 against Protease was 29.9 µM; in assay [1], greater than 213 µM.

Turning to `CC1(C)CCC[C@](C)([C@H]2CC[C@]3(C)[C@@H]2[C@H](O)C[C@@H]2[C@@]4(C)CC[C@H](O)C(C)(C)[C@@H]4[C@@H](OC(=O)CC(C)(C)C(=O)O)C[C@]23C)O1`, the IC50 against Protease was 2.7 µM; in assay [1], greater than 166 µM. In addition, the outcome (on Renin (Homo sapiens); in assay [2]) was inactive.

Take `CC1(C)CCC[C@](C)([C@H]2CC[C@]3(C)[C@@H]2C(=O)C[C@@H]2[C@@]4(C)CCC(=O)C(C)(C)[C@@H]4CC[C@]23C)O1`: the IC50 at Protease was greater than 218 µM; in assay [1], 72.3 µM.

Consider `CC1(C)CCC[C@](C)([C@H]2CC[C@]3(C)[C@@H]2[C@H](O)C[C@@H]2[C@@]4(C)CC[C@H](OC(=O)CC(C)(C)C(=O)O)C(C)(C)[C@@H]4[C@@H](OC(=O)CC(C)(C)C(=O)O)C[C@]23C)O1`, for which the IC50 stood at 5.4 µM on Protease and 1.8 µM in assay [1]. Moreover, the outcome (at Renin (Homo sapiens); in assay [2]) was inactive.

`CC1(C)CCC[C@](C)([C@H]2CC[C@]3(C)[C@@H]2[C@H](O)C[C@@H]2[C@@]4(C)CCC(=O)C(C)(C)[C@@H]4C(=O)C[C@]23C)O1`: the IC50 against Protease is 42.3 µM; in assay [1] it was greater than 213 µM.

As to `CC1(C)CCC[C@](C)([C@H]2CC[C@]3(C)[C@@H]2C(=O)C[C@@H]2[C@@](C)(CC(=O)O)[C@H](C(C)(C)C(=O)O)CC[C@]23C)O1`, the IC50 against Protease amounted to 22.8 µM; in assay [1], 9.1 µM. In addition, the outcome (at Renin (Homo sapiens); in assay [2]) was inactive.

As to `CC1(C)CCC[C@](C)([C@H]2CC[C@]3(C)[C@@H]2[C@H](O)C[C@@H]2[C@@]4(C)CC[C@H](OC(=O)CC(C)(C)C(=O)O)C(C)(C)[C@@H]4CC[C@]23C)O1`, the values for the IC50 (against Protease; in assay [1]) were 2.7 µM and 30.4 µM, respectively. Moreover, the result (on Renin (Homo sapiens); in assay [2]) was inactive.

With `CC1(C)CCC[C@](C)([C@H]2CC[C@]3(C)[C@@H]2C(=O)C[C@@H]2[C@@]4(C)CC[C@H](OC(=O)CC(C)(C)C(=O)O)C(C)(C)[C@@H]4CC[C@]23C)O1`, the figures for the IC50 (against Protease; in assay [1]) were 6.5 µM and 62.2 µM, respectively. For the same molecule, the outcome (at Renin (Homo sapiens); in assay [2]) was inactive.

On to `CC1(C)CCC[C@](C)([C@H]2CC[C@]3(C)[C@@H]2[C@H](O)C[C@@H]2[C@@]4(C)CC[C@H](OC(=O)CC(C)(C)C(=O)O)C(C)(C)[C@@H]4[C@@H](O)C[C@]23C)O1`, for which the figures for the IC50 (against Protease; in assay [1]) were 3.9 µM and greater than 166 µM, respectively. The outcome (at Renin (Homo sapiens); in assay [2]) was inactive.

These data come from ChEMBL document CHEMBL1153826, “Synthesis of dammarane-type triterpene derivatives and their ability to inhibit HIV and HCV proteases” (Bioorg Med Chem, 2009).
